From the RNAGym collection of RNA variant scans (doi:10.1126/science.aae0568)
This sample holds only a part of the variants without activity.

B1: tRNA (parent)
chain: GUUCCGUUGGCGUAAUGGUAACGCGUCUCCCUCCUAAGGAGAAGACUGCGGGUUCGAGUCCCGUACGGAACG

Variants of: B1
Experiment: yeast fitness relative to wild type (ratio to wild type); higher = fitter; tRNA-Arg(CCU), competitive growth, 37 C, YPD
In short: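 Amplicons of the tRNA-Arg(CCU) gene were sequenced, 100-nucleotide paired-end, from the start population and from each end population of a pooled yeast competition. The competition, in six parallel replicates, lasted 24 hours in YPD at 37°C. Fitness relative to wild type was calculated from changes in genotype frequencies. Genotypes had to have ≥ 100 starting reads, and estimates < 0.5 were set to 0.5.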

Variant | yeast fitness
GUUACGUAGGCGUAAUGGUAACGUGUCUCCCUCCUAAGGAGAAGACUGCGGGUUUGAGUCCCGUACGCAACG | ≤ 0.5
GUUACGUUGGCGCAAUGGUAACCCGUCUCCCUCGUAAGGGGAAGGCUGCGGGCUCGAGUCCCGAACGGAACG | ≤ 0.5
GUUACGCUGGCGUAAUGGUAACGCGUCUCCCUCCUAAGGAGAAGCCUGCGGGUUCGAGUCGCGUACGGAACG | ≤ 0.5
GUUACGUUGGCGUAAUGGUAACGCGUCUCCCUCCUAAGAAGAAGACUGCGGCUUGGAGUCCCGUACGGAACG | ≤ 0.5
GUUACGUUGGCGCAAUGGUAACGCGUCUCUCUCCUAAGGGGAAGACUGCGGGUUAGAGUCCCCUCCGGAACG | ≤ 0.5
GUUACGUUGGCGUAAUGGUAACGCGUCUCCCUCCUAAGCACAAGACUGCGGGUUCGAGUCCCGUACGGAACG | ≤ 0.5
GUUACGAUGGCGUAAUGGUAACGCGUCUCCCUCCUAAGGAGAAGACUGCGGGUUCGAGUCCCGUACGGAACG | 0.679
GUUACGUUGGCGUAAUGGUAACCCGUCUCCCUCCUAAGGAGAAGACUGCAGGUUCGGGUCCCGUACGGAACG | 0.62
GUUACGUUGGCGAAAUGGUAACGCGUCUCCCUCCUAAGGAGAAGACUGCGGGUUCGAGUCCCGUACGGAACG | 0.595
GUUACGUUGGCGGAAUGGUAACGCGUCUCCCUCCUAAGGAGAAGACUGCGGGUUCGAGUCCCGUACGGAACG | 0.619
GUUACGCUGGCGUAAUGGUAACGCGUUUCCCUCCUAAGGAGAAGACUGCGGGAUCGAGUCCCGUACGGAACG | ≤ 0.5
GUUACGUUGGCGUAAUGGUAACGCGUCUCCCUCCUAAGGAGAAAAUUGCGGGCUCGAGUCCUGUACGGAACG | ≤ 0.5
GUUACGUUGGCGACAUGGUAACGCGUCUCCCUCCUAAGGAGAUGACUGCGGGUUCGAGUCCCGUACGGAACG | 0.601
GUUACGUUGGCGUAAUGGUAACGCCUCUCCCUCCUAAGGAGAAGACUGCGGGUUCGAGUCGCGUACGGAACG | 0.711
GUUACGUUGGCGUAAUGGUAACGCGUCUCCCUCCUAAGGAGAAGACUGCAGGUUCGAGUCCCGUACGGAGCG | 0.57
GUUACGUUGGCGUAAUGGUAACCCGUCUCCCUCCUAAGGAGAAGACUGUGGGUUCGAAUCCCGUACGGCACG | 0.535
GUUACGUUGGCGUAAUGGUAACGCGUCUCCCUCCUAACGAGAAGACUGCGGGUUGGAGUCCCGUACGGCACG | ≤ 0.5
GUUACGUUGGCGUAAUGGUAACGCGUCUCCCUCCUAAGGAGAAGACUGCGAGUUCGAGUCCCGUACGGAGCG | 0.58
GUUACGUUGGCGAAAUGGUAGCGCGUCUCCCUCCUAAGGAGAAGACUGCGGGUUCGACUCCCGUACGAAACG | 0.607

Variant | yeast fitness
GUUACGUUGGCGUAAUGGUAACGCGUCUCCCUCCUAAAGAGAAGACUGCGGGUUCGAGUCCCGUACGGAACG | 0.805
GUUACGUUGGCGUAAUGGUAACGCGUCUCCCUCCUAAGGAGAAGACUACGGGUUCGAGUCUCGUACGGAACG | 0.661
GUUACGUUGGCGUAAUGGUAACGCAUCUCCCUCCUAAGGAGAAGUCUGCGGGUUCGAGUCCCGUACGGAACG | 0.593
GUUACGUUGGCGUAAUGGUAACGCGUCUCCCUCCUAAGGAGAAAACUGUGGGUGCGAGUCCCGUAUGGACCG | 0.503
GUUACGUAGGCGUAAUGGUAACGUGUCUCCCUCCUAAGGAGAAAACUGCGGGUUCGAGUCCCGUACGGACCG | ≤ 0.5
GUUACGUUGGCGUAAUGGUAACCCGUCUCCCUCCUAAGGAGAAGACUGCGGGUUCCAGACCCGUGCGGAACG | ≤ 0.5
GUUACGUCGGCGUACUGGUAACGCGUCUCCUUCCUAAGGAGAAGACUCCGGGUUCGAGUCCCGUCCGGAACG | 0.608
GUUACGUAGGCGUAAUCGUAACGCGUCUCCUUCCUAAGGAGAAGACUGCGGGUUCGAGUCCCGUACGGAACG | 0.558
GUUACGUUGGCGUAAUGGUAACACGUCACCCUCCUAAGGAGAAGACUGCGGGUUCGGGUCCCGUACGGAACG | ≤ 0.5
GUUACGUUGGCGUAAUGGUAACGCGUCUCCCUCCUAAGGAGAACACUGCGGGUUCGAGUCCCGUACGGAACG | 0.742
GUUACGUGGGCGUUAUGGUAACGCGUCUCCCUCCUAAGGAGAAGACUGCGGGUUCGAGUCCCGUACGGAUCG | ≤ 0.5
GUUACGUUGGCGUAAUGGUAACGCGUCUCCCUCCUAAGGAGAACACUGCGGGUUCGCGUCCCGUACGGAACG | ≤ 0.5
GUUACGUUGGCGUAAUGGUAACGCAUCUCCCUCCUAAGGCGAAGACUGCGGGUUCGAGUCCCGUCCGGAACG | ≤ 0.5
GUUACGUAGGCCUAAUGGCAACGCGUCUCUCUCCUAAGGAGAAGACAGCGGGUUCGAGUCCCGUUCGGAACG | ≤ 0.5
GUUACGCUGGCGUAAUGGUAACGCGUCUCCCUCCUGAGGAAAAGACUGAGGGUUCGAGUCCCGUACUGAACG | ≤ 0.5
GUUACGUUGGCGUAAUGGUAACGCCUCUGCCUCCUAAGGAAAAGACUGUGGGUUCGAGUCCCGUGUGGAACG | ≤ 0.5
GUUACGUUGGCGUAAUGGUAACGCGUCUCCCUCCUAAGGAGAAGACUGCGGCUUCGAGUCCUGUACGGAACG | ≤ 0.5
GUUACGUUGGCGUAAUGGUAACCCGUCUCCCUCCUAAGGAGAAGACUGCGGGUUCGAGUCCCGUGCGGAACG | 0.569
